Data set [1] in a line: Acute toxicity in ip dosed Swiss-Webster mouse measured after 72 hrs. Format: organism-based. As to conditions: in vivo.
The subject of another data set is Escherichia coli. Put plainly: Antibacterial activity against Escherichia coli ATCC 25922 assessed as inhibition of bacterial growth at up to 100 ug/ml after 16 hrs by spectrophotometer. The format is functional, organism-based. A digest of the protocol:
(§1)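 Tested at 10, 25, 50 and 100 µg/mL in Mueller-Hinton broth at 37 °C with rotary shaking at 150 rpm. Incubation was 16 h for E. coli and 7 h for P. aeruginosa. Growth was read turbidimetrically at 600 nm.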

Data set [2] concerns Mycolicibacterium smegmatis. Put plainly: Antibacterial activity against Mycobacterium smegmatis H607 assessed as inhibition of bacterial growth up to 100 ug/ml after 22 hrs by spectrophotometer. Format: functional, organism-based. Put shortly:
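Sauton synthetic medium, with compound at 10, 25, 50 and 100 µg/mL. Incubated 22 h at 37 °C with rotary shaking at 150 rpm. Growth was measured turbidimetrically at 600 nm.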

The subject of a further data set is Pseudomonas aeruginosa. The experiment in a line: Antibacterial activity against Pseudomonas aeruginosa ATCC 27853 assessed as inhibition of bacterial growth at up to 100 ug/ml after 7 hrs by spectrophotometer. Format: functional, organism-based. A digest of the protocol: as §1
Data set [3] has as its system Candida albicans. The experiment in a line: Antifungal activity against Candida albicans ATCC 11651 assessed as inhibition of fungal growth up to 100 ug/ml after 16 hrs by spectrophotometer. The format is functional, organism-based. Put shortly: (§2)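 Yeast nitrogen base (pH 7.0), with compound at 10, 25, 50 and 100 µg/mL. Incubated 16 h at 37 °C with 150 rpm rotary shaking. Turbidity was read at 600 nm.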

Data set [4] deals with Candida albicans. Put plainly: Antifungal activity against Candida albicans clinical isolate assessed as inhibition of fungal growth up to 100 ug/ml after 16 hrs by spectrophotometer. Format: functional, organism-based. A digest of the protocol:
as §2

Data set [5] relates to Salmonella typhimurium. Put plainly: Mutagenicity in Salmonella typhimurium TA100 assessed as revertant colonies at 300 umol incubated under aerobic conditions in dark for 2 days by Ames test in presence of Sprague-Dawley rat liver S9 fraction. Format: toxicity, organism-based. As to conditions: salmonella enterica subsp. enterica serovar typhimurium, s9, 48 h. A digest of the protocol: (§3)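 Ames plate-incorporation assay. Overnight TA-100 nutrient-broth culture, about 10^7 cells per plate. Compound solutions were adjusted to pH 7 and filter-sterilized, then mixed in a histidine-biotin-limited agar overlay on minimal glucose agar, with or without S-9. S-9 was the 9000g supernatant of 25% liver homogenate in 0.15 M KCl from phenobarbital-treated male Sprague-Dawley rats. Plates were incubated aerobically at 37 °C in the dark for 2 days, or anaerobically (Gas-Pak) for 16-17 h and then aerobically for 48 h. Revertants were counted in triplicate and averaged. Matched vehicle/condition background was subtracted.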
(In the Ames test, an excess of revertant colonies over the control signals mutagenicity.)

The test system of data set [6] is Salmonella typhimurium. The experiment in a line: Mutagenicity in Salmonella typhimurium TA100 assessed as revertant colonies at 300 umol incubated under anaerobic conditions for 16 to 17 hrs followed by 48 hrs under aerobic conditions by Ames test. Format: toxicity, organism-based. As to conditions: salmonella enterica subsp. enterica serovar typhimurium. Put shortly:
as §3

The subject of data set [7] is Salmonella typhimurium. Put plainly: Mutagenicity in Salmonella typhimurium TA100 assessed as revertant colonies at 300 umol incubated under anaerobic conditions for 16 to 17 hrs followed by 48 hrs under aerobic conditions by Ames test in presence of Sprague-Dawley rat liver S9 fraction. Format: toxicity, organism-based. Particulars: salmonella enterica subsp. enterica serovar typhimurium. Put shortly:
as §3

The test system of data set [8] is Salmonella typhimurium. The experiment in a line: Mutagenicity in Salmonella typhimurium TA100 assessed as revertant colonies at 300 umol incubated under aerobic conditions in dark for 2 days by Ames test. Format: toxicity, organism-based. As to conditions: salmonella enterica subsp. enterica serovar typhimurium, 48 h. Put shortly:
as §3

Broadly, the LD50 is the dose expected to kill half of the subjects tested. A higher LD50 goes with lower toxicity.

The source made the active and inactive calls. The calls are words filed in the database; no cut-off is given here.

In the case of `O=C(O)[C@H]1CCCN1[N+](=O)[O-]`, the LD50 at 72 h in data set [1] was 1390 µmol/kg. Moreover, the inhibition entry (in the data set on Escherichia coli; in data set [2]; in the data set with Pseudomonas aeruginosa; in the data set with Candida albicans [3]; in the data set with Candida albicans [4]) was “inactive” in each case.

With `O=C(O)[C@@H]1CCCN1[N+](=O)[O-]`, the Activity result with Salmonella typhimurium [5], with Salmonella typhimurium [6], in the data set on Salmonella typhimurium [7] and in the data set on Salmonella typhimurium [8] was “Non-toxic” each time. In [1], this compound came in with an LD50 at 72 h of 1170 µmol/kg. Also, the inhibition result (in the data set on Escherichia coli; in [2]; in the data set on Pseudomonas aeruginosa; in the data set with Candida albicans [3]; in the data set on Candida albicans [4]) was “inactive” each time.

`O=C(O)C1CCCCN1[N+](=O)[O-]` (racemic): the Activity result with Salmonella typhimurium [5], in the data set with Salmonella typhimurium [6], in the data set with Salmonella typhimurium [7] and with Salmonella typhimurium [8] was “Non-toxic” in each case. Further, the LD50 at 72 h in data set [1] was 2100 µmol/kg. In addition, the inhibition result (in the data set with Escherichia coli; in data set [2]; in the data set on Pseudomonas aeruginosa; with Candida albicans [3]; with Candida albicans [4]) was “inactive” throughout.

The values above are taken from ChEMBL document CHEMBL3244321, “Nitramino acids. Synthesis and biological evaluation of 1-nitroproline, 1-nitropipecolic acid, and N-nitrosarcosine” (J Med Chem, 1977).
